Assay outcomes from PubChem.
S100A4 MyoIIA: blocks human S100A4 binding to myosin IIA peptide; inhibition, % at 10.7 µM; P26447; AID 652163; 0.14% of 360,000 active; S100A4/TAMRA-MyoIIA peptide fluorescence polarization;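 active means mean inhibition of at least 70% across replicates, with every replicate also reaching that level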
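Compound dosing: one dose per compound; test system: human S100A4 monomer with TAMRA-labelled myosin IIA peptide; probe or stimulus: TAMRA-labelled myosin IIA heavy-chain peptide probe, 5 nM; medium: HEPES buffer with Ca2+, pH 7.2; schedule: 5 min incubation before reading; benchmarks: neutral control DMSO, positive control TFP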
RAD52 inh: RAD52 (human) annealing inhibition; P43351; recombinant RAD52 DNA annealing, FRET fluorescence; inhibition, % at 18.7 µM; 0.46% of 360,000 active; AID 651710;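 active means every replicate showing at least 50% inhibition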
Target sequence (P43351 whole entry, looked up): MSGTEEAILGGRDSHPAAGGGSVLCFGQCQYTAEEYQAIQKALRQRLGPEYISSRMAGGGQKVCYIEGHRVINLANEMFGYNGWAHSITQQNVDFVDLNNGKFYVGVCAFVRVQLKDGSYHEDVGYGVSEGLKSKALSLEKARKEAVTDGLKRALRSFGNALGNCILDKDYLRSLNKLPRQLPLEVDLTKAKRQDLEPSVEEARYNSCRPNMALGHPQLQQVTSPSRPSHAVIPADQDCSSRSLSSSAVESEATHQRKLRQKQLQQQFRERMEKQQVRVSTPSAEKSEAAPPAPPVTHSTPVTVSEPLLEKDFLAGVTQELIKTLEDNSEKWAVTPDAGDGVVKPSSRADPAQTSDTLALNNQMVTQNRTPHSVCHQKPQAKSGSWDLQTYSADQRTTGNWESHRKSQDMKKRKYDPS
GSIS activator: GLuc luminescence reporter in INS-1E cells, primary screen for activators of glucose-dependent secretion of insulin; 0.61% of 370,000 active; activation, % at 16.6 µM; AID 743287; INS-1E GLuc reporter insulin secretion, 2-3 h;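 active means lowest replicate activation of at least 40%, so every replicate reaches that level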;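 further: 0% = median of neutral control wells and 100% = median of IBMX positive control wells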
ERAP1 inh: ERAP1 (human) enzyme inhibition. Q9NZ08. recombinant ERAP1, Leu-AMC fluorescence, 60 min. inhibition, % at 10.7 µM. 0.15% of 340,000 active;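 active means mean replicate inhibition of at least 30%, or all replicates individually reaching that 30% level; inactive means mean below 30% and not every replicate reaching it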;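 further: 0% = neutral control wells and 100% = L-leucinethiol positive control wells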
AF4-AF9 inh: MLL-AF4/AF9 protein interaction inhibition | P42568 | AlphaScreen, biotin-AF4 peptide binding to FLAG-AF9 | inhibition, % at 10 µM | 0.47% of 350,000 active | AID 651704;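 active means every replicate reaching a set inhibition limit, whatever the replicate mean, cut at about 25% in these data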;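 further: 0% = plate neutral control median and 100% = total signal loss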
The depositor's hits bear a star; / = no result given. A selection: hits, their analogues and other compounds. The true share with any hit is near 1.5%.

SMILES | S100A4 MyoIIA | RAD52 inh | GSIS activator | ERAP1 inh | AF4-AF9 inh
COc1ccc(/C=C(\NC(=O)c2ccccc2)C(=O)OC[C@@H]2CCC[N+]3(C)CCCCC23)cc1OC (stereo not given in full) | -6.6 | -4.3 | 5.7 | 39.4* | -1.0
Cc1nc2n[nH]c(N)c2c2c1COC(C)(C)C2 | / | / | 15.7 | / | /
O=C(O)c1ccccc1C(=O)Nc1n[nH]c(=S)s1 | -2.9 | -11.2 | -7.9 | 79.3* | 0.7
C[C@H](CO)N1C[C@H](C)[C@@H](CN(C)Cc2ccc(C(F)(F)F)cc2)OCCCC[C@H](C)Oc2ccc(N(C)C)cc2C1=O | 10.4 | -22.8 | -2.2 | 1.2 | 21.7
COC(=O)C1=C(C)N(Cc2ccccc2C(F)(F)F)C(=NCc2ccc(OC)cc2)NC1c1ccc(Cl)cc1 (stereo not given) | -1.8 | -9.5 | 87.3* | 1.6 | /
CNC[C@@H]1Oc2ccc(NC(=O)Nc3cccc4ccccc34)cc2C(=O)N([C@H](C)CO)C[C@H]1C | 6.8 | 1.1 | -8.0 | 1.1 | 1.0
CO[C@@H]1CN(C)C(=O)c2cc(NS(C)(=O)=O)ccc2OC[C@H](C)N(C)C[C@H]1C | 8.2 | -4.0 | 3.7 | -2.2 | -3.7
O=C(COc1ccccc1)Nc1ccccc1C(=O)NC1CC1 | 2.1 | -9.7 | 44.0* | -3.2 | -2.2
CNC[C@H]1OCCCC[C@H](C)Oc2ccc(NC(=O)Nc3ccccc3)cc2C(=O)N([C@H](C)CO)C[C@@H]1C | -2.2 | -40.7 | 2.0 | 0.0 | 5.0
O=C(C[C@H]1C[C@H]2c3cc(NC(=O)Cc4ccncc4)ccc3O[C@H]2[C@H](CO)O1)NCc1ccccn1 | 96.3* | -3.4 | -12.0 | / | -1.2
C(=N\N1CCN(Cc2ccccc2)CC1)/c1ccc(-c2ccccc2)cc1 | 4.7 | -5.6 | -8.3 | 1.5 | -3.8
CCOCCCn1c(SCC(=O)NC2CCCCC2)nc2ccccc2c1=O | -1.8 | -3.8 | 43.0* | -1.5 | 2.1
C[C@@H]1CN([C@H](C)CO)C(=O)c2cc(N(C)C)ccc2O[C@@H](C)CCCCO[C@@H]1CN(C)Cc1ccc(C(F)(F)F)cc1 | -5.0 | -12.8 | -13.9 | 3.5 | 34.8*
C[C@H](CO)N1C[C@H](C)[C@@H](CN(C)C(=O)Nc2ccc(F)cc2)OCc2ccccc2-c2c(n(C)c3ccccc23)C1=O | -2.1 | 18.6 | 9.7 | 0.1 | 3.1
COc1ccc(Nc2ncnc3sccc23)c(OC)c1 | -4.2 | -2.7 | 2.7 | -3.4 | 3.3
CCCCn1c(N)c(N(CCOC)C(=O)C2CCCN(C(=O)c3ccc(Cl)cc3)C2)c(=O)[nH]c1=O (stereo not given) | -4.9 | -5.6 | 11.4 | 61.7* | 0.4
CN(C)C(CNC(=O)CCc1nc2cc(Cl)ccc2n(Cc2ccccc2)c1=O)c1ccccc1 (stereo not given) | 190.2* | -29.1 | 13.1 | -0.6 | 8.1
COc1ccc2c3c(n(C)c2c1)[C@H](CO)N(C(=O)NC(C)C)CC31CCN(CC2CCCC2)CC1 | 12.1 | 8.1 | -9.2 | 0.7 | -1.7
COc1ccc(CCNC(=O)CCn2c(=O)c3cccn3c3cccnc32)cc1OC | -9.0 | -3.2 | 64.7* | -4.2 | 0.5
O=C(O)C1CCN(C(=O)CSc2nc3ccccc3c(=O)n2Cc2ccccc2)CC1 | 4.4 | 6.7 | 43.5* | -2.3 | 0.2
O=C(NCCc1ccccc1)c1cc(-c2ccc3c(c2)OCO3)on1 | / | / | 44.4* | / | /
COc1ccc(S(=O)(=O)N(C)C[C@H]2OCCCC[C@@H](C)Oc3ccc(NS(=O)(=O)c4ccccc4)cc3C(=O)N([C@@H](C)CO)C[C@H]2C)cc1 | -11.6 | -110.6 | -58.3 | -2.8 | 0.8
COc1ccc(C(=O)Nc2ccc3c(c2)C(=O)c2ccccc2C3=O)cc1OC | / | / | 61.8* | / | /
O=C(Cc1ccccc1)N[C@H]1C=C[C@@H](CC(=O)N2CCCCC2)O[C@@H]1CO | 2.5 | 3.0 | -8.3 | -0.8 | -16.0
Nc1ccc(C(=O)O)c(O)c1 | -1.5 | -7.4 | 15.4 | 1.3 | 9.3
O=[N+]([O-])c1c(Nc2ccccc2O)cc(Cl)c2nonc12 | 3.1 | 2.2 | -1.4 | 2.1 | 14.6
COc1ccc(OC)c(NC(=O)c2cc3c(Cl)nc4ccccc4c3s2)c1 | / | / | 52.5* | / | /
C[C@@H]1CC=CC[C@H](c2ccccc2)NC(=O)[C@@H](Cc2ccccc2)N(C)C(=O)c2ccccc2O1 (mixture of isomers) | / | / | -35.7 | / | /
Cc1[nH]c2ccccc2c1C(=O)CN1C(=O)C(=O)N(Cc2ccco2)C1=O | 7.4 | -15.2 | -2.8 | 32.6* | -0.8
